# Measured values reported in ChEMBL document CHEMBL1914291, “Ptilomycalin A inhibits laccase and melanization in Cryptococcus neoformans” (Bioorg Med Chem, 2011).
# The source made the active and inactive calls. The rule behind the calls is not given here.
# Assays:
# Cryptococcus neoformans [1] = assay: Antimelanogenic activity in non-melanized Cryptococcus neoformans var. grubii assessed as inhibition of pigmentation at 0.5 ug/mL after 10 days by microtiter plate assay in presence of 1 mM catecholamine; type: functional
# Outline: (§1)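 Overnight non-melanized culture diluted in fresh defined minimal medium to OD about 0.010–0.020. Cells were exposed to compound from DMSO stock in microtiter wells containing 1 mM catecholamine (epinephrine, dopamine or L-dopa) and grown 10 days at 30 °C. Melanization/pigmentation was scored visually against cell-only and DMSO controls.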
# Cryptococcus neoformans [2] = assay: Antimelanogenic activity in non-melanized Cryptococcus neoformans var. grubii assessed as inhibition of pigmentation at 200 ug/mL after 10 days by microtiter plate assay in presence of 1 mM catecholamine; type: functional
# Outline: (§2)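 Broth assay in microtiter plates. An overnight culture of non-melanized C. neoformans var. grubii is diluted in fresh defined minimal medium to OD about 0.010–0.020. It is exposed to single sublethal concentrations (from DMSO; cells/DMSO control) in medium with 1 mM catecholamine (epinephrine, dopamine or L-dopa) at 30 °C. Pigmentation is scored visually at 10 days, with an additional check at 21 days.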
# Cryptococcus neoformans [3] = assay: Antifungal activity in Cryptococcus neoformans var. grubii assessed as clear halo diameter at 20 ug after 6 to 8 days by halo assay in presence of dopamine; type: functional; conditions: read-out: DIZ
# Outline: (§3)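 Paper-disk diffusion halo assay on lawns of C. neoformans (MAT α; var. grubii H99 serotype A, var. gattii serotype B) in defined minimal medium agar with 1 mM catecholamine (L-dopa, dopamine or epinephrine). Compounds were dissolved in DMSO and applied to 6.5 mm disks, which were dried 3 h at RT. Plates were incubated at 30 °C for 6–8 days and the clear halo diameter was measured in mm.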
# Cryptococcus neoformans [4] = assay: Antifungal activity in Cryptococcus neoformans var. grubii assessed as clear halo diameter at 20 ug after 6 to 8 days by halo assay in presence of epinephrine; type: functional; conditions: read-out: DIZ; outline: as §3
# Cryptococcus gattii [5] = assay: Antifungal activity in Cryptococcus neoformans var. gattii assessed as clear halo diameter at 20 ug after 6 to 8 days by halo assay in presence of L-dopa; type: functional, Cryptococcus bacillisporus; conditions: read-out: DIZ; outline: as §3
# Cryptococcus gattii [6] = assay: Antifungal activity in Cryptococcus neoformans var. gattii assessed as clear halo diameter at 20 ug after 6 to 8 days by halo assay in presence of dopamine; type: functional, Cryptococcus bacillisporus; conditions: read-out: DIZ; outline: as §3
# Cryptococcus gattii [7] = assay: Antifungal activity in Cryptococcus neoformans var. gattii assessed as clear halo diameter at 20 ug after 6 to 8 days by halo assay in presence of epinephrine; type: functional, Cryptococcus bacillisporus; conditions: read-out: DIZ; outline: as §3
# Cryptococcus neoformans [8] = assay: Antimelanogenic activity in non-melanized Cryptococcus neoformans var. grubii assessed as inhibition of pigmentation at 0.0625 ug/mL after 10 days by microtiter plate assay in presence of 1 mM catecholamine; type: functional; outline: as §1
# Cryptococcus neoformans [9] = assay: Antifungal activity in Cryptococcus neoformans var. grubii assessed as clear halo diameter at 2 ug after 6 days by halo assay in presence of 1 mM L-dopa; type: functional; outline: as §3
# Cryptococcus gattii [10] = assay: Antifungal activity in Cryptococcus neoformans var. gattii assessed as clear halo diameter at 2 ug after 6 days by halo assay in presence of 1 mM L-dopa; type: functional, Cryptococcus bacillisporus; outline: as §3
# Cryptococcus neoformans [11] = assay: Antifungal activity in Cryptococcus neoformans var. grubii assessed as clear halo diameter at 20 ug after 6 to 8 days by halo assay in presence of L-dopa; type: functional; conditions: read-out: DIZ; outline: as §3
# Cryptococcus neoformans [12] = assay: Antimelanogenic activity in Cryptococcus neoformans var. grubii assessed as halo diameter surrounded by non-melanized cells at 20 ug after 6 to 8 days by halo assay in presence of dopamine; type: functional; conditions: read-out: DIZ
# Outline: (§4)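 Paper-disk diffusion halo assay on a lawn of C. neoformans (MAT α; var. grubii H99 serotype A, var. gattii serotype B). Medium is defined minimal medium agar with 1 mM catecholamine (L-dopa, dopamine or epinephrine). Compound is delivered from DMSO stock onto 6.5 mm disks, which are dried 3 h at RT. Incubation is 30 °C for 6–8 days. The read-out is halo diameter (mm), with the halo checked for non-melanized cells.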
# Cryptococcus neoformans [13] = assay: Antimelanogenic activity in Cryptococcus neoformans var. grubii assessed as halo diameter surrounded by non-melanized cells at 20 ug after 6 to 8 days by halo assay in presence of epinephrine; type: functional; conditions: read-out: DIZ; outline: as §4
# Cryptococcus gattii [14] = assay: Antimelanogenic activity in Cryptococcus neoformans var. gattii assessed as halo diameter surrounded by non-melanized cells at 20 ug after 6 to 8 days by halo assay in presence of L-dopa; type: functional, Cryptococcus bacillisporus; conditions: read-out: DIZ; outline: as §4
# Cryptococcus gattii [15] = assay: Antimelanogenic activity in Cryptococcus neoformans var. gattii assessed as halo diameter surrounded by non-melanized cells at 20 ug after 6 to 8 days by halo assay in presence of dopamine; type: functional, Cryptococcus bacillisporus; conditions: read-out: DIZ; outline: as §4
# Cryptococcus gattii [16] = assay: Antimelanogenic activity in Cryptococcus neoformans var. gattii assessed as halo diameter surrounded by non-melanized cells at 20 ug after 6 to 8 days by halo assay in presence of epinephrine; type: functional, Cryptococcus bacillisporus; conditions: read-out: DIZ; outline: as §4
# Cryptococcus neoformans [17] = assay: Antimelanogenic activity in non-melanized Cryptococcus neoformans var. grubii assessed as inhibition of pigmentation at 0.8 ug/mL after 10 days by microtiter plate assay in presence of 1 mM catecholamine; type: functional; outline: as §2
# Cryptococcus neoformans [18] = assay: Antimelanogenic activity in non-melanized Cryptococcus neoformans var. grubii assessed as inhibition of pigmentation at 0.8 ug/mL after 21 days by microtiter plate assay in presence of 1 mM catecholamine; type: functional; outline: as §2
# Cryptococcus neoformans [19] = assay: Antimelanogenic activity in non-melanized Cryptococcus neoformans var. grubii assessed as onset day of melanization at 0.06 uM by drop test assay in presence of 1 mM L-dopa (reference value: 6 days); type: functional
# Outline: (§5)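 Drop test. C. neoformans culture at 10^7 cells/mL is dosed with compound at 0, 0.06, 0.2, 0.6 and 2 μM. It is dropped onto defined minimal medium plates with 1 mM L-dopa and incubated at 30 °C until melanization occurs. The read-out is the onset day of melanization.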
# Cryptococcus neoformans [20] = assay: Antimelanogenic activity in non-melanized Cryptococcus neoformans var. grubii assessed as onset day of melanization at 0.6 uM by drop test assay in presence of 1 mM L-dopa (reference value: 6 days); type: functional; outline: as §5
# Cryptococcus neoformans [21] = assay: Antimelanogenic activity in non-melanized Cryptococcus neoformans var. grubii assessed as onset day of melanization at 2 uM by drop test assay in presence of 1 mM L-dopa (reference value: 6 days); type: functional; outline: as §5
# Cryptococcus neoformans [22] = assay: Antimelanogenic activity in non-melanized Cryptococcus neoformans var. grubii assessed as delay of melanization by drop test assay in presence of 1 mM L-dopa; type: functional; outline: as §5
# Laccase [23] = molecular target: T1, Laccase (Trametes versicolor, UniProt O94222); assay: Inhibition of Trametes versicolor laccase assessed as production of dopachrome using 100 uM epinephrine as substrate preincubated for 30 mins before substrate addition
# T1 sequence (O94222 whole entry): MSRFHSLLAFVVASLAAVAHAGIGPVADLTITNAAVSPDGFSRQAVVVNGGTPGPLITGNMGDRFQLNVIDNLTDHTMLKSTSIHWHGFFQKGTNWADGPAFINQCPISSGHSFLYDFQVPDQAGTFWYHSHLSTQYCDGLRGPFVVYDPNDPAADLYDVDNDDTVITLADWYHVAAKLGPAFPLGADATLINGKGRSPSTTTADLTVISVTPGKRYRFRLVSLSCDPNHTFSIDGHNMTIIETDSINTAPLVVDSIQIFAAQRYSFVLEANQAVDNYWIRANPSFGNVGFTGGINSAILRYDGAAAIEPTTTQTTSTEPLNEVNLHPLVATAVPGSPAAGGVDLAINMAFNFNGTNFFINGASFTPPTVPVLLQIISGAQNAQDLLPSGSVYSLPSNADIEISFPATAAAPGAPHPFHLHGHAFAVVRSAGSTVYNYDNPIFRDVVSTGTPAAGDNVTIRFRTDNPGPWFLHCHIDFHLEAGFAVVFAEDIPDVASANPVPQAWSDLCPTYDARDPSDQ
# Outline: (§6)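 Cell-free assay with purified Trametes versicolor laccase. Inhibitor (0–1 mM range) is preincubated with the enzyme for 30 min before substrate is added. Substrates are epinephrine 100 μM, dopamine 200 μM or L-dopa 300 μM. Dopachrome formation is monitored colorimetrically at 480 nm. IC50 is taken from dose-response curves, mean of two experiments with SE; NaN3 is the positive control.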
# [24] = Inhibition of laccase in Cryptococcus neoformans var. grubii assessed as production of dopachrome using 100 uM epinephrine as substrate preincubated for 30 mins before substrate addition
# Outline: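 Whole-cell laccase assay. C. neoformans var. grubii is grown in asparagine salts without glucose to raise laccase, then permeabilized with toluene-ethanol (1:4). Inhibitor (0–1 mM range) is preincubated for 30 min before adding 100 μM epinephrine. Dopachrome is read at 480 nm. IC50 is the mean of two experiments with SE; NaN3 is the positive control.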
# Laccase [25] = molecular target: T1, Laccase; assay: Inhibition of Trametes versicolor laccase assessed as production of dopachrome using 200 uM dopamine as substrate preincubated for 30 mins before substrate addition; outline: as §6
# Laccase [26] = molecular target: T1, Laccase; assay: Inhibition of Trametes versicolor laccase assessed as production of dopachrome using 300 uM L-dopa as substrate preincubated for 30 mins before substrate addition; outline: as §6
# Cryptococcus neoformans [27] = assay: Antimelanogenic activity in Cryptococcus neoformans var. grubii assessed as halo diameter surrounded by non-melanized cells at 10 ug after 6 days by halo assay in presence of 1 mM L-dopa; type: functional; outline: as §4
# Cryptococcus gattii [28] = assay: Antimelanogenic activity in Cryptococcus neoformans var. gattii assessed as halo diameter surrounded by non-melanized cells at 10 ug after 6 days by halo assay in presence of 1 mM L-dopa; type: functional, Cryptococcus bacillisporus; outline: as §4
# [29] = tested on: Human immunodeficiency virus; assay: Inhibition of DNA polymerase activity of HIV reverse transcriptase at 10 uM
# Cryptococcus neoformans [30] = assay: Antimelanogenic activity in Cryptococcus neoformans var. grubii assessed as halo diameter surrounded by non-melanized cells at 20 ug after 6 to 8 days by halo assay in presence of L-dopa; type: functional; conditions: read-out: DIZ; outline: as §4
smiles,measurement,setting,value
Clc1ccc(COC(Cn2ccnc2)c2ccc(Cl)cc2Cl)c(Cl)c1 (centres undefined),Activity,Cryptococcus neoformans [1],inactive
O=C(O)CNCP(=O)(O)O,Activity,Cryptococcus neoformans [2],inactive
C[C@@H]1[C@H](O)[C@@H](C)/C=C/C=C/C=C/C=C/C=C/C=C/C=C/[C@H](O[C@@H]2O[C@H](C)[C@@H](O)[C@H](N)[C@@H]2O)C[C@@H]2O[C@](O)(C[C@@H](O)C[C@@H](O)[C@H](O)CC[C@@H](O)C[C@@H](O)CC(=O)O[C@H]1C)C[C@H](O)[C@H]2C(=O)O [AMPHOTERICIN B],zone of inhibition at 20 µg/disc,Cryptococcus neoformans [3],18 mm
same,zone of inhibition at 20 µg/disc,Cryptococcus neoformans [4],18 mm
same,zone of inhibition at 20 µg/disc,Cryptococcus gattii [5],17 mm
same,zone of inhibition at 20 µg/disc,Cryptococcus gattii [6],22 mm
same,zone of inhibition at 20 µg/disc,Cryptococcus gattii [7],18 mm
same,Activity,Cryptococcus neoformans [8],inactive
same,diameter of the inhibition zone (DIZ),Cryptococcus neoformans [9],15.5 mm
same,diameter of the inhibition zone (DIZ),Cryptococcus gattii [10],10 mm
same,zone of inhibition at 20 µg/disc,Cryptococcus neoformans [11],21 mm
CC[C@H]1CCCC[C@@]2(C[C@@H]3CC[C@@H]4[C@H](C(=O)OCCCCCCCCCCCCCCCC(=O)N(CCCN)CCCCN)[C@]5(CCC[C@@H](C)O5)NC(=[N+]34)N2)O1.[Cl-] [PTILOMYCALIN A],zone of inhibition at 20 µg/disc,Cryptococcus neoformans [12],15 mm
same,zone of inhibition at 20 µg/disc,Cryptococcus neoformans [13],12 mm
same,zone of inhibition at 20 µg/disc,Cryptococcus gattii [14],17 mm
same,zone of inhibition at 20 µg/disc,Cryptococcus gattii [15],18 mm
same,zone of inhibition at 20 µg/disc,Cryptococcus gattii [16],12 mm
same,Activity,Cryptococcus neoformans [17],Active
same,Activity,Cryptococcus neoformans [18],Active
same,Time,Cryptococcus neoformans [19],9 days
same,Time,Cryptococcus neoformans [20],20 days
same,Time,Cryptococcus neoformans [21],25 days
same,Activity,Cryptococcus neoformans [22],Dose-dependent effect
same,IC50,Laccase [23],4.7 µM
same,IC50,[24],7.3 µM
same,IC50,Laccase [25],4.9 µM
same,IC50,Laccase [26],5.8 µM
same,diameter of the inhibition zone (DIZ),Cryptococcus neoformans [27],13.5 mm
same,diameter of the inhibition zone (DIZ),Cryptococcus gattii [28],9.5 mm
same,inhibition,[29],60%
same,zone of inhibition at 20 µg/disc,Cryptococcus neoformans [30],17 mm
[N-]=[N+]=[N-] [SODIUM AZIDE],IC50,Laccase [23],263 µM
same,IC50,[24],329 µM
same,IC50,Laccase [25],257 µM
same,IC50,Laccase [26],279 µM
